{"source": "ChEMBL document CHEMBL4414566", "about": "“Cytotoxicity and Anti-inflammatory Properties of Apigenin-Derived Isolaxifolin” (J Nat Prod, 2019)", "key": {"RAW264.7": {"system": "RAW264.7", "assay": "Antiinflammatory activity in mouse RAW264.7 cells assessed as reduction in LPS-induced TNFalpha production at 0.8 to 3.1 uM preincubated with LPS for 24 hrs followed by compound addition and measured after 24 hrs by ELISA", "assay_type": "functional, cell-based", "how_it_was_run": "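Murine RAW 264.7 macrophages, 1 × 10^5/well, 4 h settling, then LPS (1.0 μg/mL) for 24 h. Medium was swapped for test solutions (0.8–3.1 μM or 2.3–9.2 μM), or DXM 254.8 μM as positive control, for another 24 h. Secreted NO was measured by Griess assay; TNF-α and IL-6 by ELISA. Run in triplicate, mean ± SD.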"}, "[1]": {"assay": "Cytotoxicity against mouse RAW264.7 cells assessed as reduction in cell viability incubated for 24 hrs by MTT assay", "assay_type": "cell-based", "settings": "read-out: MNCC", "how_it_was_run": "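MTT viability assay: RAW 264.7 cells seeded at 2.5 × 10^4 cells/well, cultured 12 h, then given five concentrations from serial dilution (up to 6.2 or 9.2 μM; final DMSO <1%) for 24 h. Viability was calculated relative to untreated blank control; n = 3, mean ± SD.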"}, "MDA-MB-231 [2]": {"system": "MDA-MB-231", "assay": "Induction of apoptosis in human MDA-MB-231 cells assessed as early apoptotic cells at 12.4 uM incubated for 48 hrs by annexin V-FITC/PI based flow cytometric analysis (Rvb= 0.24%)", "assay_type": "functional"}, "MDA-MB-231 [3]": {"system": "MDA-MB-231", "assay": "Induction of cell cycle arrest in human MDA-MB-231 cells assessed as accumulation of cells at G2/M phase at 12.4 uM incubated for 48 hrs by PI/RNase staining based flow cytometric analysis (reference value: 10.4%)", "assay_type": "functional", "how_it_was_run": "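Cell-cycle analysis: MDA-MB-231 cells were preincubated 24 h, then treated with 8.6, 12.4 or 17.3 μM for 48 h. Cells were pelleted, fixed in 75% ethanol at −20 °C overnight, and stained with PI/RNase for 15 min in the dark at ambient temperature. About 10 000 cells per well were analyzed by flow cytometry for DNA content.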"}}, "note": "Calls of active or inactive are those of the source. The rule behind the calls is not given here.", "data": [{"smiles": "CC(C)=CCc1c2c(c(O)c3c(=O)cc(-c4ccc(O)cc4)oc13)C=CC(C)(C)O2", "note": "[LAXIFOLIN]", "values": [{"measurement": "Activity", "setting": "RAW264.7", "value": "Active"}, {"measurement": "MNTC at 24 h", "setting": "[1]", "value": 3.1, "unit": "µM"}, {"measurement": "Activity", "setting": "MDA-MB-231 [2]", "value": 0.58, "unit": "%"}, {"measurement": "Activity", "setting": "MDA-MB-231 [3]", "value": 11.6, "unit": "%"}]}]}
